≈ marks a conversion by molar mass, not a printed value.
Key:
Nakaseomyces glabratus [1] = assay: In vitro minimum potentiation concentration to achieve an 8-fold reduction in fluconazole MIC against Candida glabrata strain YEM19 (overexpressing both CgDR1 and CgDR2); type: functional
Outline: (§1)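 Checkerboard assay in RPMI 1640 following the NCCLS M27-A broth dilution method. Fluconazole MIC was measured with and without varying concentrations of efflux pump inhibitor. MPC8 is the lowest inhibitor concentration giving an 8-fold reduction in fluconazole MIC. Some analogues were tested only in an abbreviated format: inhibitor concentration varied at fixed fluconazole of 1/8 and 1/32 MIC.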

Candida albicans [2] = assay: In vitro minimum potentiation concentration to achieve an 8-fold reduction in fluconazole MIC against Candida albicans strain YEM15 (overexpressing both CDR1 and CDR2); type: functional; outline: as §1
Candida albicans [3] = assay: In vitro minimum inhibitory concentration against Candida albicans; type: functional
Outline: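 C. albicans YEM15 (over-expresses CDR1 and CDR2) tested by broth dilution in RPMI 1640 following NCCLS reference method M27-A. The compound was tested alone, without fluconazole, across a range of concentrations, and the MIC was read as intrinsic antifungal activity.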

Candida albicans [4] = assay: In vitro concentration to inhibit Candida albicans CDR1 transporter gene over-expressed in Saccharomyces cerevisiae strain YEM172; type: functional, organism-based
Outline: (§2)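 Yeast strains over-expressing single pumps, inoculum 10^4 cells, incubated at 30 °C in YPD. Inhibitor concentration was varied against one fixed fluconazole concentration. That concentration was the geometric mean of the test strain's fluconazole MIC and that of the parent pump-deleted strain; for YEM172 it was 8 µg/ml.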

Candida albicans [5] = assay: In vitro concentration to inhibit Candida albicans CDR2 transporter gene over-expressed in Saccharomyces cerevisiae strain YEM171; type: functional, organism-based; outline: as §2
Nakaseomyces glabratus [6] = assay: In vitro concentration to inhibit Candida glabrata CgCDR2 transporter gene over-expressed in Saccharomyces cerevisiae strain Y218; type: functional, organism-based; outline: as §2
Nakaseomyces glabratus [7] = assay: In vitro concentration to inhibit Candida glabrata CgCDR1 transporter gene over-expressed in Saccharomyces cerevisiae strain Y170; type: functional, organism-based; outline: as §2
Candida albicans [8] = assay: In vitro concentration required against Candida albicans strain YEM 15; type: functional
Saccharomyces cerevisiae [9] = assay: In vitro concentration required to inhibit 80% growth of Saccharomyces cerevisiae strain Y170 (CgCDR1 over-expressed) after 48 h; type: functional
Saccharomyces cerevisiae [10] = assay: In vitro concentration required to inhibit 80% growth of Saccharomyces cerevisiae strain YEM139 (PDR5 deleted) after 48 h; type: functional
Saccharomyces cerevisiae [11] = assay: In vitro concentration required to inhibit 80% growth of Saccharomyces cerevisiae strain Y218 (CgCDR2 over-expressed) after 48 h; type: functional
Saccharomyces cerevisiae [12] = assay: In vitro concentration required to inhibit 80% growth of Saccharomyces cerevisiae strain YEM172 (CDR1 over-expressed) after 48 h; type: functional
Saccharomyces cerevisiae [13] = assay: In vitro concentration required to inhibit 80% growth of Saccharomyces cerevisiae strain YEM171 (CDR2 over-expressed) after 48 h; type: functional

Compound	MPC8 (Nakaseomyces glabratus [1]) [µg/mL]	MPC8 (Candida albicans [2]) [µg/mL]	further results
COc1ccc(N(C(=O)c2ccccc2Cl)C(C)c2nc3ccccc3c(=O)n2N2CCN(C)CC2)c(OC)c1 (configuration not stated)	>32	4	–
COc1ccc(N(C(=O)Nc2ccc(F)cc2)C(C)c2nc3ccccc3c(=O)n2N2CCN(C)CC2)cc1OC (configuration not stated)	>32	>32	–
COc1ccc(N(C(=O)Nc2ccc(F)cc2)C(C)c2nc3ccc(Cl)cc3c(=O)n2N2CCN(C)CC2)c(OC)c1 (configuration not stated)	2	0.25	–
COc1ccc(N(C(=O)NC(C)C)C(C)c2nc3ccccc3c(=O)n2N2CCN(C)CC2)c(OC)c1 (configuration not stated)	>32	>32	–
COc1ccc(N(C(=O)Nc2ccc(F)cc2)C(C)c2nc3ccc(OC)cc3c(=O)n2N2CCN(C)CC2)c(OC)c1 (configuration not stated)	2	0.5	–
COc1cccc(N(C(=O)Nc2ccc(F)cc2)C(C)c2nc3ccccc3c(=O)n2N2CCN(C)CC2)c1 (configuration not stated)	>32	16	–
COc1ccc(N(C(C)c2nc3ccccc3c(=O)n2N2CCN(C)CC2)S(=O)(=O)c2ccc(Cl)cc2)c(OC)c1 (configuration not stated)	>32	32	–
COc1ccc(N(C(=O)Nc2ccc(Cl)cc2)C(C)c2nc3ccccc3c(=O)n2N2CCN(C)CC2)c(OC)c1 (configuration not stated)	1	2	–
COc1ccc(N(C(=O)Nc2ccc(F)cc2)C(C)c2nc3ccc(O)cc3c(=O)n2N2CCN(C)CC2)c(OC)c1 (configuration not stated)	1	16	–
COc1ccc(NC(C)c2nc3ccccc3c(=O)n2N2CCN(C)CC2)c(OC)c1 (configuration not stated)	>32	>32	–
COc1ccc(N(C(=O)Nc2ccc(F)cc2)C(C)c2nc3cc(Cl)ccc3c(=O)n2N2CCN(C)CC2)c(OC)c1 (configuration not stated)	0.5	0.12	–
CCC(=O)Oc1ccc2nc(C(C)N(C(=O)Nc3ccc(F)cc3)c3ccc(OC)cc3OC)n(N3CCN(C)CC3)c(=O)c2c1 (configuration not stated)	4	4	–
COc1cc(N(C(=O)Nc2ccc(F)cc2)C(C)c2nc3ccccc3c(=O)n2N2CCN(C)CC2)cc(OC)c1OC (configuration not stated)	>32	8	–
CC(c1nc2ccccc2c(=O)n1N1CCN(C)CC1)N(C(=O)Nc1ccc(F)cc1)c1ccc(F)cc1F (configuration not stated)	32	8	–
COc1ccc(N(C(=O)NS(=O)(=O)c2ccc(Cl)cc2)C(C)c2nc3ccccc3c(=O)n2N2CCN(C)CC2)c(OC)c1 (configuration not stated)	>32	>32	–
COc1ccc(N(C(=O)c2ccc(Cl)cc2)C(C)c2nc3ccccc3c(=O)n2N2CCN(C)CC2)c(OC)c1 (configuration not stated)	>32	4	–
COc1ccc(N(C(=O)Nc2nc3ccccc3s2)C(C)c2nc3ccccc3c(=O)n2N2CCN(C)CC2)c(OC)c1 (configuration not stated)	16	2	–
COc1ccc(N(C(=O)Nc2ccc(F)cc2)C(C)c2nc3cc(F)ccc3c(=O)n2N2CCN(C)CC2)c(OC)c1 (configuration not stated)	1	0.5	–
CC(c1nc2ccccc2c(=O)n1N1CCN(C)CC1)N(C(=O)Nc1ccc(F)cc1)c1ccc(OCC2CC2)cc1OCC1CC1 (configuration not stated)	2	4	MIC (Candida albicans [3]): 32 µg/mL (≈ 49.9 µM)
COc1ccc(N(C(=O)Nc2cccc(Cl)c2)C(C)c2nc3ccccc3c(=O)n2N2CCN(C)CC2)c(OC)c1 (configuration not stated)	4	1	–
COc1cc(OC)c(N(C(=O)Nc2ccc(F)cc2)C(C)c2nc3ccccc3c(=O)n2N2CCN(C)CC2)c(OC)c1 (configuration not stated)	>32	>32	–

Compound	MPC8 (Nakaseomyces glabratus [1]) [µg/mL]	MPC8 (Candida albicans [2]) [µg/mL]	further results
COc1ccc(N(C(=O)Nc2ccc(F)cc2)[C@@H](C)c2nc3cc(F)ccc3c(=O)n2N2CCN(C)CC2)c(OC)c1	0.5	0.25	IC50 (Candida albicans [4]): 0.5 µg/mL (≈ 0.864 µM); IC50 (Candida albicans [5]): 16 µg/mL (≈ 27.7 µM); IC50 (Nakaseomyces glabratus [6]): 32 µg/mL (≈ 55.3 µM); IC50 (Nakaseomyces glabratus [7]): 2 µg/mL (≈ 3.46 µM)
COc1ccc(N(C(=O)Nc2ccc(F)cc2)C(C)c2nc3ccccc3c(=O)n2N2CCN(C)CC2)c(OC)c1 (configuration not stated)	4	4	–
COc1ccc(N(C(=O)Nc2ccc(F)cc2)C(C)c2nc3cccc(F)c3c(=O)n2N2CCN(C)CC2)c(OC)c1 (configuration not stated)	8	8	–
COc1ccc(NC(=O)N(c2ccc(OC)cc2OC)C(C)c2nc3ccccc3c(=O)n2N2CCN(C)CC2)cc1 (configuration not stated)	2	16	–
COc1ccccc1N(C(=O)Nc1ccc(F)cc1)C(C)c1nc2ccccc2c(=O)n1N1CCN(C)CC1 (configuration not stated)	>32	>32	–
Cc1ccc(N(C(=O)Nc2ccc(F)cc2)C(C)c2nc3ccccc3c(=O)n2N2CCN(C)CC2)c(C)c1 (configuration not stated)	>32	8	–
CC(c1nc2ccccc2c(=O)n1N1CCN(C)CC1)N(C(=O)Nc1ccc(F)cc1)c1ccccc1 (configuration not stated)	>32	>32	–
CC(c1nc2ccccc2c(=O)n1N1CCN(C)CC1)N(C)C(=O)Nc1ccc(F)cc1 (configuration not stated)	>32	>32	–
COc1ccc(N(C(=O)Nc2cccc(C#N)c2)C(C)c2nc3ccccc3c(=O)n2N2CCN(C)CC2)c(OC)c1 (configuration not stated)	32	32	–
COc1ccc(N(C(=O)Nc2ccc(F)cc2)C(C)c2nc3c(OC)cccc3c(=O)n2N2CCN(C)CC2)c(OC)c1 (configuration not stated)	8	8	–
COc1ccc(N(C(=O)Nc2ccc(F)cc2)[C@H](C)c2nc3cc(F)ccc3c(=O)n2N2CCN(C)CC2)c(OC)c1	>32	>32	IC50 (Candida albicans [4]): > 32 µg/mL; IC50 (Candida albicans [5]): > 32 µg/mL; IC50 (Nakaseomyces glabratus [6]): > 32 µg/mL; IC50 (Nakaseomyces glabratus [7]): > 32 µg/mL
COc1ccc(N(C(=O)Nc2ccc(F)cc2)C(C)c2nc3ccc(C)cc3c(=O)n2N2CCN(C)CC2)c(OC)c1 (configuration not stated)	4	0.5	–
COc1ccc(N(C(=O)Nc2ccc(F)cc2)C(C)c2nc3ccc(OCC(N)=O)cc3c(=O)n2N2CCN(C)CC2)c(OC)c1 (configuration not stated)	>32	>32	–
OC(Cn1cncn1)(Cn1cncn1)c1ccc(F)cc1F [FLUCONAZOLE]	–	–	MIC (Candida albicans [8]): 128 µg/mL (≈ 418 µM); MIC (Saccharomyces cerevisiae [9]): 128 µg/mL (≈ 418 µM); MIC (Saccharomyces cerevisiae [10]): 0.5 µg/mL (≈ 1.63 µM); MIC (Saccharomyces cerevisiae [11]): 2 µg/mL (≈ 6.53 µM); MIC (Saccharomyces cerevisiae [12]): 128 µg/mL (≈ 418 µM); MIC (Saccharomyces cerevisiae [13]): 8 µg/mL (≈ 26.1 µM)
COc1ccc(N(C(=O)Nc2ccccc2Cl)C(C)c2nc3ccccc3c(=O)n2N2CCN(C)CC2)c(OC)c1 (configuration not stated)	>32	>32	–
COc1ccc(N(C(=O)Nc2ccc(F)cc2)C(C)c2nc3ccc(F)cc3c(=O)n2N2CCN(C)CC2)c(OC)c1 (configuration not stated)	2	1	–
COc1ccc(N(C(=O)Nc2ccc(F)cc2)C(C)c2nc3ccccc3c(=O)n2N2CCN(C)CC2)cc1 (configuration not stated)	32	8	–
COc1ccc(N(C(=O)Nc2ccc(F)cc2)C(C)c2nc3cc(F)c(F)cc3c(=O)n2N2CCN(C)CC2)c(OC)c1 (configuration not stated)	0.5	0.12	–
COc1ccc(N(C(=O)Nc2ccc(C)cc2)C(C)c2nc3ccccc3c(=O)n2N2CCN(C)CC2)c(OC)c1 (configuration not stated)	4	16	–
COc1ccc(N(C(=O)Oc2ccc(Cl)cc2)C(C)c2nc3ccccc3c(=O)n2N2CCN(C)CC2)c(OC)c1 (configuration not stated)	32	32	–
COc1ccc(N(C(=O)Nc2ccccc2)C(C)c2nc3ccccc3c(=O)n2N2CCN(C)CC2)c(OC)c1 (configuration not stated)	16	16	–

From ChEMBL document CHEMBL1137900, “Quinazolinone fungal efflux pump inhibitors. Part 2: In vitro structure-activity relationships of (N-methyl-piperazinyl)-containing derivatives” (Bioorg Med Chem Lett, 2004)
